According to ChEMBL document CHEMBL4513216, “Probing the Open Global Health Chemical Diversity Library for Multistage-Active Starting Points for Next-Generation Antimalarials” (ACS Infect Dis, 2020):

Assay: Toxicity liver stage against HepG2, at 10uM
Assay type: cell-based
Parameters: test concentration 10 uM, cell line HepG2-A16-CD81EGFP
Conditions: human, HepG2-A16-CD81EGFP cells; read-out: INHIBITION
Procedure, shortened: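 Uninfected HepG2-A16-CD81EGFP cells, 3 × 10^3 per well, 1536-well, plated on prespotted compound at 10 μM final, parasite-free screening media added to match infected plates; puromycin 10 μM positive, DMSO 0.5% negative; run in parallel with 48 h PbLuc assay at 37 °C, 5% CO2; viability by CellTiter-Glo luminescence, normalized to controls.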

Compound | cytotoxicity at 10 µM [%]
COc1cccc(-c2nc(C)c(C(=O)N[C@H](CO)CC(C)C)s2)c1 | 5.08
CC[C@H](C)[C@H](NC(=O)Cn1ccc2ccc(F)cc21)C(=O)OC | 4.12
Cc1cccc2c1N(C)C(=O)C21CC(=O)Nc2c1cnn2C(C)(C)C (centres undefined) | -1.65
Cc1nn2cnnc2c(C)c1CCC(=O)Nc1nnc(C(C)C)s1 | -3.25
CCCc1cc(=O)[nH]c2nnc(SCC(=O)NC(C)(C)C)n12 | 9.57
CC(C)C(=O)N1CCC2(CC1)NC(=O)[C@H]1CN(Cc3cccnc3)C[C@H]12 | -0.331
CC(=O)N1CCc2[nH]nc(C(=O)N3CCOCC3)c2C1 | -7.37
CC(=O)N1[C@H](CN(C)C)C[C@@H]2CN(C(=O)c3ccsc3)CC[C@@H]21 | -0.744
Cc1noc(C)c1CN1C[C@@H]2COC[C@]2(COc2ccc(C#N)cn2)C1 | 9.49
Cc1ccoc1C(=O)N1C[C@@H]2COC[C@]2(CNS(C)(=O)=O)C1 | -1.14
O=C(c1cc(-n2cccc2)ccc1Cl)N1CCC2(CC1)OCCO2 | -7.58
Cc1noc(C)c1CN1CC2(CCN(C(=O)c3c[nH]cn3)C2)CC1=O (centres undefined) | -5.23
O=C(c1ccn(COc2ccc(F)cc2)n1)N1CCCCCC1 | 9.84
CCCn1nnc(NCc2cc(Br)cc(Br)c2OC)n1 | 12.6
CCC(=O)Nc1nnc(CCOc2ccccc2OC)s1 | 2.38
CC(C)N1CCOC(c2ccnc(N(C)C)n2)C1 (centres undefined) | -0.104
CC(C)(C)c1ccc(C(=O)NCCCNC(=O)c2cnccn2)cc1 | 6.58
Cc1n[nH]c(C)c1CC(=O)N1CCC(O)(CN2CCOCC2)C1 (centres undefined) | 3.1
COc1ccccc1C1(O)CCCN(C(=O)c2ccnn2C(C)C)C1 (centres undefined) | 2.59
CC(=O)NCC(=O)N1CCOC(c2cccc(N)n2)C1 (centres undefined) | -4.68
Cc1cccc(C(=O)N2CC(Cc3nccc4ccn(C)c34)C2)n1 | -40.5
CC(C)CC(=O)N1CCN(Cc2cc(-c3ccncc3)nn2C)CC1 | -23.2

Compound | cytotoxicity at 10 µM [%]
CCc1ncnc(N2CCCC(c3cc(C(N)=O)[nH]n3)C2)c1F (centres undefined) | -4.68
CC(NCc1ccccn1)c1ccc(N2CCN(C)CC2)c(F)c1 (centres undefined) | -7.85
CC(C)c1nc(CC(=O)N2CCN(C)CC2c2ccccc2)cs1 (centres undefined) | -12.6
CCOc1cccc(NC(=O)c2cnc(C)cn2)n1 | 4.14
O=c1[nH]cnc2c1CCN(S(=O)(=O)c1cccc(OC(F)(F)F)c1)C2 | -2.87
Cc1cc(C(=O)NCCSC2CCCC2)no1 | -2.21
CN1CCN(CCOc2ccc(NC(=O)c3ccc[nH]3)cc2)CC1 | -3.26
CC(c1ccccc1)N(C)CC(=O)NCCC#N (centres undefined) | 3.52
O=C(OCCNc1ncccn1)c1ccc(Cl)s1 | -2.43
COc1ccc(Cl)cc1CCNC(=O)NCc1ncnn1C | 2.06
CN(CCOc1ccc(C#N)cc1)CC1CC1 | 1.47
COc1c(C2CCCN2CC(=O)Nc2nccs2)c(C)nn1C (centres undefined) | -2.38
NS(=O)(=O)CCN1CCN(c2ccccc2O)CC1 | 9.1
CN1N=C(C(=O)N2CCN(c3ncccc3Cl)CC2)CCC1=O | 0.0793
O=C(NCCC(=O)N1CCCC1)C(OC1CCCC1)c1ccccc1 (centres undefined) | -4.36
CCNC(=O)NC(=O)CNc1cc(C(=O)OC)cc(C(F)(F)F)c1 | -7.03
CN1CCCN(c2nc3c(cnn3C(C)(C)C)c(=O)[nH]2)CC1 | -11.9
O=C(Cc1cccs1)NCC1(O)CCSCC1 | -10.5
O=C(CNc1cc2c(cc1Cl)OCCO2)NCC(F)(F)F | 0.49
Cc1cccc(CNC(=O)Nc2ccn(CCN(C)C)n2)c1 | -4.47
Cc1ccc(Br)c(S(=O)(=O)NCc2ccnn2C)c1 | 0.67
CN(CCc1ccncc1)C(=O)C1CSCN1C(=O)CC(C)(C)C (centres undefined) | 10.2

Compound | cytotoxicity at 10 µM [%]
N#Cc1ccc(N2CCC(c3nc(C(F)(F)F)c[nH]3)CC2)nc1 | -7.09
Cc1nsc(NC2CC(=O)N(C(C)(C)C)C2)n1 (centres undefined) | -8.52
COc1ncnc(N(C)C)c1NC(=O)Cc1c[nH]c2ccc(F)cc12 | -4.2
CCCn1nc(C(=O)N2CCCC2c2noc(C)n2)ccc1=O (centres undefined) | 3.57
CN(C(=O)CN1CCC(c2cc3ccccc3[nH]2)CC1)C(C)(C)C#N | 6.24
O=C(Nc1ccc2c(c1)OC1(CCCCC1)O2)c1ccc(=O)[nH]n1 | 14.1
CCCN(Cc1cnn(C)c1)CC1CCCN(S(C)(=O)=O)C1 (centres undefined) | 15.1
Cc1cccc(N2CCN(C(=O)CC3(O)CCCC3)C(C)C2)n1 (centres undefined) | 15.9
CC(C)(C)CC(=O)N1CSCC1C(=O)NCc1cccc(C#N)c1 (centres undefined) | -9.78
Cc1cc(N(C)C)nc(NCCn2cccn2)n1 | 5.65
O=c1oc(-c2cccs2)nn1CC(O)c1ccc(F)cc1 (centres undefined) | 20.4
CC(OCC(F)(F)F)C(=O)N1CCCCC1 (centres undefined) | -3.45
CCOc1ccc(CCCC(=O)N2CCC(C(=O)NC)C2)cc1C (centres undefined) | 1.85
Cc1noc(C)c1CNC(=O)c1cn(CCC2CCCCN2)nn1 (centres undefined) | 0.872
COc1ccc(C(C(=O)O)N(C)Cc2ccon2)cc1Cl (centres undefined) | -5.02
Cc1cc(CN2CCN(C(=O)C3CCC3)[C@@H]3CS(=O)(=O)C[C@@H]32)ccc1F | 0.66
COc1ccc(OC)c(C2CCN(C(=O)CCc3n[nH]c(N)n3)C2)c1 (centres undefined) | 5.27
O=C(CCc1cc2n(n1)CCCNC2)N1CCSCC1 | 8.55
CC/C=C(\C)CN1CCC(CNC(=O)c2ccc(=O)[nH]c2)CC1 | 8.06
Cc1ccnc(NCC2(N(C)C)CCOCC2)n1 | 3.81
CCn1nc(C)c(CN(CCOC)C(=O)c2cnc(C)nc2O)c1C | -2.27
COc1cccc(N2CCN(Cc3ccc4ccn(C)c4c3)CC2=O)c1 | 17.3

Compound | cytotoxicity at 10 µM [%]
Cc1nn(C)c2nc(N(Cc3ccncc3)CC3CCCO3)sc12 (centres undefined) | 9.42
CCc1nc(C)c([C@H]2CN(C)C[C@@H]2C(=O)Nc2ccc3[nH]ncc3c2)[nH]1 | -1.67
CC(C)Cc1cc(C(=O)NCCc2nnc(N)s2)n(C)n1 | 0.649
CCc1nccc(CN2CCC(CNC(=O)c3occc3C)C2)n1 (centres undefined) | 6.95
Cc1nc(C)n(CCNC(=O)C(C)n2ccnc2C(C)C)n1 (centres undefined) | -6.57
Cc1ccsc1[C@@H]1CCN(C(=O)CCOc2ccccc2)C[C@H]1O | -0.602
O=C(Cc1ccc(O)c(F)c1)N1CCN(CC2CC2)[C@@H]2CS(=O)(=O)C[C@@H]21 | -2.06
COC(=O)C1CCN(C(=O)c2cccc(NS(C)(=O)=O)c2C)CC1 | -6.71
COCC(=O)N1Cc2c(-c3cccc(C)c3)nc(N)nc2C1C (centres undefined) | -0.607
CCCC(=O)N1CCN(c2cc(-n3cnc(C)c3C)nc(C)n2)CC1 | -1.89
CCC(NC(=O)c1nn(C)cc1C(=O)O)c1ccc(C)cc1 (centres undefined) | -3.42
O=C(CNC(=O)c1ccc2c(c1)CCC2)NCCNc1ncccn1 | -6.5
CCOc1ncccc1CNc1nnc(C)c(C)c1C#N | -12.1
Cc1nc(-c2ccsc2)ccc1C(=O)NCC(C)N1CCOCC1 (centres undefined) | -3.92
Cc1nc(C)n(CC2CCCCN2CC(=O)NC(C2CC2)C2CC2)n1 (centres undefined) | -8.61
O=C(c1cccc2ncccc12)N1CCC(Nc2cccnn2)CC1 | -14.7
O=C(NCCNC(=O)c1scnc1Cl)c1ccoc1 | -7.91
O=C(NCCNc1ncccn1)C1CC(=O)N(Cc2ccccc2)C1 (centres undefined) | -16.2
COc1cccc(COCC(=O)N2CCCC(n3cncn3)C2)c1 (centres undefined) | -21.1
COCc1nc(C(=O)N2CCCC(n3ccnc3C)C2)cs1 (centres undefined) | -33.6
Cc1cnn(CC2CCCN2CC(=O)Nc2cc(C)on2)c1 (centres undefined) | -26.7
CCc1nc(CN2CCN(C(C)c3nc(C4CC4)no3)CC2)no1 (centres undefined) | -9.45

Compound | cytotoxicity at 10 µM [%]
CCc1n[nH]c(C2CN(C(=O)c3cscn3)CCO2)n1 (centres undefined) | 5.08
O=C(NCCc1ccn(-c2ccccc2)n1)N1CCCC(CO)C1 (centres undefined) | -23.1
COc1ccnc(N2CCCN(C(=O)Cc3ccc(C)s3)CC2)n1 | -2.12
c1cnnc(N2CCCC2CNc2ncnc3c2CCC3)c1 (centres undefined) | -0.626
Cn1ccc(C(=O)N2CCN(CCc3ccccc3)CC2)cc1=O | 5.8
CN(C)CCN1C(=O)CCC12CCCN(C(=O)c1ccncc1F)C2 (centres undefined) | 3.06
Cc1ccc(CN2CCC3(CCCC(=O)N3)CC2)s1 | -3.45
Cn1cc(N2C(=O)CC[C@@H]3[C@H]2CCN3Cc2cccc(C#N)c2)cn1 | 8.51
Cc1cccc(CN2C(=O)CCC23CCN(C(=O)c2ccco2)CC3)n1 | 4.17
CCCS(=O)(=O)N1CCC2(CN(c3ccsc3)C(=O)CN2C)C1 (centres undefined) | -21.1
Cc1nnc(N2C[C@@H](Oc3ccccn3)[C@H]3OCCC[C@H]32)s1 | -5
Cn1ccnc1C(=O)NCc1cnc2n1CCN(CC1CC1)CC2 | 5.93
O=C(CC1CCCC1)N1C[C@H](Oc2cccnc2)[C@H]2OCCC[C@H]21 | 3.82
CCS(=O)(=O)N1C[C@H]2CCC[C@@]2(COc2ccccn2)C1 | -4.09
Cc1ccc(CN2CCc3[nH]nc(C(=O)N4CCN(C)CC4)c3C2)o1 | -8.19
CCN1C(=O)CCC12CCCN(Cc1ccc(F)cc1)CC2 (centres undefined) | -0.861
CCN1CCCn2c(nc(CNC(=O)c3cnoc3C)cc2=O)C1 | 6.13
COCCN1C[C@@H]2CC[C@H]1CN(Cc1cc(=O)c3cc(C)ccc3[nH]1)C2 | -5.31
O=C(NCC1CCC(c2ccnc3ncnn23)CC1)c1ccccn1 (centres undefined) | 3.64
COCCN1C(=O)[C@@H]2CC[C@H]1CN(Cc1nnc(-c3ccccc3)o1)C2 | -4.94
O[C@@H]1CC(CNCC2CCCC2)(COc2cccnc2)C[C@@H]1O (some centres undefined) | -6.53
